Experiments:
[1] = target: Tyrosine-protein kinase Fgr (Homo sapiens) (UniProt P09769); assay: Inhibition of FGR at 1 uM in presence of 10 uM ATP by Select Screen kinase assay relative to untreated control
Procedure, shortened: (§1)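 Single-concentration profiling at 1 μM against a panel of 220 purified kinases, run as an outsourced SelectScreen kinase profiling service. Activity is expressed as percent inhibition.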

[2] = target: T1, Serine/threonine-protein kinase Nek1 (Homo sapiens) (UniProt Q96PY6); assay: Inhibition of NEK1 at 1 uM in presence of 10 uM ATP by Select Screen kinase assay relative to untreated control; procedure, shortened: as §1
T1 sequence (whole entry): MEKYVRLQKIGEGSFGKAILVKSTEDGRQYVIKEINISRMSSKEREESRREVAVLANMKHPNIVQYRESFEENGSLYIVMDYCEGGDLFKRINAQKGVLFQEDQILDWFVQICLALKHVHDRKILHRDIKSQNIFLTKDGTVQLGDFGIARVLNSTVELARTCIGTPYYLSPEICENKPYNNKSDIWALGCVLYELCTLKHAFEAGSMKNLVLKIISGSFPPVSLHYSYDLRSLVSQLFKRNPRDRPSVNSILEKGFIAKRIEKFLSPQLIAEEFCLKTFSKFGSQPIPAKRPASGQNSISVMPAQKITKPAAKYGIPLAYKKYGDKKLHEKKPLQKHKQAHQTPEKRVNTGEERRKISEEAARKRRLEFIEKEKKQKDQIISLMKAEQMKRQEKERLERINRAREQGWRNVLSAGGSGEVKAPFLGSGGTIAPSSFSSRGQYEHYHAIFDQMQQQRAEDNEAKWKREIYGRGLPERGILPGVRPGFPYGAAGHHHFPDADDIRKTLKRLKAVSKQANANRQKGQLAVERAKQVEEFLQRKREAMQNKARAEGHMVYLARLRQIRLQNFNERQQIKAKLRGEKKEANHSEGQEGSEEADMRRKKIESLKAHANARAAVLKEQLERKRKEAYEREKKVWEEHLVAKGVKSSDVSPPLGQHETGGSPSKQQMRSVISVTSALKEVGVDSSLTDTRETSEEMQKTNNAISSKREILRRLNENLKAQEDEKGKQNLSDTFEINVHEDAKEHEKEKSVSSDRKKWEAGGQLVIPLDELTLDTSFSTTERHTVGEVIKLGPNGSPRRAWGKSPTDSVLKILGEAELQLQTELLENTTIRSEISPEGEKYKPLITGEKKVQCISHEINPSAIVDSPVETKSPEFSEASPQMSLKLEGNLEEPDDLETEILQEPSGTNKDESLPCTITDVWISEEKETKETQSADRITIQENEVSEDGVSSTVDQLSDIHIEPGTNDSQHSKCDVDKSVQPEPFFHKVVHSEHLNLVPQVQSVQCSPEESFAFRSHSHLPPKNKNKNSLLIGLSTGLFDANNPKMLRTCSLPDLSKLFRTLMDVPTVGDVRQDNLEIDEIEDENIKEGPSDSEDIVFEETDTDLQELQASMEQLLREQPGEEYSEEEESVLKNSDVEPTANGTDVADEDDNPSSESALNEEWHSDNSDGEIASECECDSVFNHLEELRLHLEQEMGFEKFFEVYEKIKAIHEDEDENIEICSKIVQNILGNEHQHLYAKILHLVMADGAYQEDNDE

[3] = target: Tyrosine-protein kinase Lck (Homo sapiens) (UniProt P06239); assay: Inhibition of LCK at 1 uM in presence of 10 uM ATP by Select Screen kinase assay relative to untreated control; procedure, shortened: as §1
[4] = target: Proto-oncogene tyrosine-protein kinase ROS (Homo sapiens) (UniProt P08922); assay: Inhibition of ROS1 at 1 uM in presence of 10 uM ATP by Select Screen kinase assay relative to untreated control
Procedure, shortened: (§2)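 Commercial SelectScreen profiling panel of 220 purified kinases. Each kinase was tested at a single inhibitor concentration of 1 μM, and activity was expressed as percent inhibition.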

[5] = target: Fibroblast growth factor receptor 3 (Homo sapiens) (UniProt P22607); assay: Inhibition of FGFR3 at 1 uM in presence of 10 uM ATP by Select Screen kinase assay relative to untreated control; procedure, shortened: as §1
[6] = target: Tyrosine-protein kinase Srms (Homo sapiens) (UniProt Q9H3Y6); assay: Inhibition of SRMS at 1 uM in presence of 10 uM ATP by Select Screen kinase assay relative to untreated control; procedure, shortened: as §2
[7] = target: Fibroblast growth factor receptor 2 (Homo sapiens) (UniProt P21802); assay: Inhibition of FGFR2 at 1 uM in presence of 10 uM ATP by Select Screen kinase assay relative to untreated control; procedure, shortened: as §1
[8] = target: Receptor tyrosine-protein kinase erbB-2 (Homo sapiens) (UniProt P04626); assay: Inhibition of ERBB2 at 1 uM in presence of 10 uM ATP by Select Screen kinase assay relative to untreated control
Procedure, shortened: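 Single-point screen at 1 μM against a panel of 220 purified kinases, run by Invitrogen staff as a SelectScreen profiling service. Read-out is percent inhibition of kinase activity.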

[9] = target: T2, Inhibitor of nuclear factor kappa-B kinase subunit beta (Homo sapiens) (UniProt O14920); assay: Inhibition of IKBKB at 1 uM in presence of 10 uM ATP by Select Screen kinase assay relative to untreated control; procedure, shortened: as §1
T2 sequence (whole entry): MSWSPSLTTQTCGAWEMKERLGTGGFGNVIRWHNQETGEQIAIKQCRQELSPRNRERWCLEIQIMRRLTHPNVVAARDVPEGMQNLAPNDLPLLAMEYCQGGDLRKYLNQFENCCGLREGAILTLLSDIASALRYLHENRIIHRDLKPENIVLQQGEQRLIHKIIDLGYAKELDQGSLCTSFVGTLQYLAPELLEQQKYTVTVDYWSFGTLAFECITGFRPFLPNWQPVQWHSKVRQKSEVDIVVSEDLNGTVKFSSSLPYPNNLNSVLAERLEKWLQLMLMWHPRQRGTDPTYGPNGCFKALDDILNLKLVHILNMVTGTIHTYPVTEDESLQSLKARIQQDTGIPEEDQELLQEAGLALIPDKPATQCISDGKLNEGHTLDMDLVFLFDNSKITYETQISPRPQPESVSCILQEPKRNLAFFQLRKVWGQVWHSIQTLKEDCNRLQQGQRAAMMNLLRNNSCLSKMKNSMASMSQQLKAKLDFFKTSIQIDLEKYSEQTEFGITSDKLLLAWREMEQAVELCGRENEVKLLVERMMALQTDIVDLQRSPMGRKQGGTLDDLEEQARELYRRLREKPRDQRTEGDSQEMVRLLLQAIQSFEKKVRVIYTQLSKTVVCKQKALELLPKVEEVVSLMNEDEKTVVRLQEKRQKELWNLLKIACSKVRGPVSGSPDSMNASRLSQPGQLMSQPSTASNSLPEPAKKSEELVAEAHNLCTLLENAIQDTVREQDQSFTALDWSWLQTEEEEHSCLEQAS

Chain of Receptor tyrosine-protein kinase erbB-2 (Homo sapiens) (P04626 whole entry): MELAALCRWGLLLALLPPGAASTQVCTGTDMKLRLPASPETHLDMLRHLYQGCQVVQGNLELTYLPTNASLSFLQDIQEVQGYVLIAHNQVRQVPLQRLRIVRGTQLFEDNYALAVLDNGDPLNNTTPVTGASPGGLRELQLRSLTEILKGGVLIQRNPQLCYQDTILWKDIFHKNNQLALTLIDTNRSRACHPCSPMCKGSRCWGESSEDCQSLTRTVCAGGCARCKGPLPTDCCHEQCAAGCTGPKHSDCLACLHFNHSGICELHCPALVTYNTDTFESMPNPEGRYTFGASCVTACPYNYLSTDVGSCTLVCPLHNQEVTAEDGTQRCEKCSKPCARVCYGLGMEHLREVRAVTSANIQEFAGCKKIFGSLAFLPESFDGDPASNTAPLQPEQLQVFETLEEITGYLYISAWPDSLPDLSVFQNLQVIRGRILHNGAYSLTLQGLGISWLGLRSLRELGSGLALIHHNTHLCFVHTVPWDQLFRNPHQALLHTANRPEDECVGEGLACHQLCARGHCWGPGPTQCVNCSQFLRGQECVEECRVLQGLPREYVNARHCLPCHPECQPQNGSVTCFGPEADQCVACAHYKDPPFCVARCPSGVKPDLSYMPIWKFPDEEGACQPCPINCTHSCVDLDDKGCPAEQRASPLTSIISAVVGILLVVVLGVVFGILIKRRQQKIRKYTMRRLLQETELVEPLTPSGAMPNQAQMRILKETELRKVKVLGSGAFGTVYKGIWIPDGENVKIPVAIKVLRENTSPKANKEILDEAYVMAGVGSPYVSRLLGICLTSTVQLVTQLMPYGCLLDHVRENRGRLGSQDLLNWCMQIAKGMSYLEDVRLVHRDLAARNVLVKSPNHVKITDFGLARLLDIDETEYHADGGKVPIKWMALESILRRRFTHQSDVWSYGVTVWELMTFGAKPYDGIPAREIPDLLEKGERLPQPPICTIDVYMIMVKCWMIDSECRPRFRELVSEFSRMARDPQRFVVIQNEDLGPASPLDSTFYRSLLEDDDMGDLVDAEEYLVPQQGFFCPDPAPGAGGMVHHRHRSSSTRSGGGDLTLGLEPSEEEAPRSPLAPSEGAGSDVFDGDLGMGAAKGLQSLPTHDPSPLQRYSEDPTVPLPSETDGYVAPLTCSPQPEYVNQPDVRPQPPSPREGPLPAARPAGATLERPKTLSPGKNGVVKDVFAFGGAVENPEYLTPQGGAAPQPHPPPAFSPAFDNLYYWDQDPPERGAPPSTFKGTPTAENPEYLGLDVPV
Chain of Proto-oncogene tyrosine-protein kinase ROS (Homo sapiens) (P08922 whole entry): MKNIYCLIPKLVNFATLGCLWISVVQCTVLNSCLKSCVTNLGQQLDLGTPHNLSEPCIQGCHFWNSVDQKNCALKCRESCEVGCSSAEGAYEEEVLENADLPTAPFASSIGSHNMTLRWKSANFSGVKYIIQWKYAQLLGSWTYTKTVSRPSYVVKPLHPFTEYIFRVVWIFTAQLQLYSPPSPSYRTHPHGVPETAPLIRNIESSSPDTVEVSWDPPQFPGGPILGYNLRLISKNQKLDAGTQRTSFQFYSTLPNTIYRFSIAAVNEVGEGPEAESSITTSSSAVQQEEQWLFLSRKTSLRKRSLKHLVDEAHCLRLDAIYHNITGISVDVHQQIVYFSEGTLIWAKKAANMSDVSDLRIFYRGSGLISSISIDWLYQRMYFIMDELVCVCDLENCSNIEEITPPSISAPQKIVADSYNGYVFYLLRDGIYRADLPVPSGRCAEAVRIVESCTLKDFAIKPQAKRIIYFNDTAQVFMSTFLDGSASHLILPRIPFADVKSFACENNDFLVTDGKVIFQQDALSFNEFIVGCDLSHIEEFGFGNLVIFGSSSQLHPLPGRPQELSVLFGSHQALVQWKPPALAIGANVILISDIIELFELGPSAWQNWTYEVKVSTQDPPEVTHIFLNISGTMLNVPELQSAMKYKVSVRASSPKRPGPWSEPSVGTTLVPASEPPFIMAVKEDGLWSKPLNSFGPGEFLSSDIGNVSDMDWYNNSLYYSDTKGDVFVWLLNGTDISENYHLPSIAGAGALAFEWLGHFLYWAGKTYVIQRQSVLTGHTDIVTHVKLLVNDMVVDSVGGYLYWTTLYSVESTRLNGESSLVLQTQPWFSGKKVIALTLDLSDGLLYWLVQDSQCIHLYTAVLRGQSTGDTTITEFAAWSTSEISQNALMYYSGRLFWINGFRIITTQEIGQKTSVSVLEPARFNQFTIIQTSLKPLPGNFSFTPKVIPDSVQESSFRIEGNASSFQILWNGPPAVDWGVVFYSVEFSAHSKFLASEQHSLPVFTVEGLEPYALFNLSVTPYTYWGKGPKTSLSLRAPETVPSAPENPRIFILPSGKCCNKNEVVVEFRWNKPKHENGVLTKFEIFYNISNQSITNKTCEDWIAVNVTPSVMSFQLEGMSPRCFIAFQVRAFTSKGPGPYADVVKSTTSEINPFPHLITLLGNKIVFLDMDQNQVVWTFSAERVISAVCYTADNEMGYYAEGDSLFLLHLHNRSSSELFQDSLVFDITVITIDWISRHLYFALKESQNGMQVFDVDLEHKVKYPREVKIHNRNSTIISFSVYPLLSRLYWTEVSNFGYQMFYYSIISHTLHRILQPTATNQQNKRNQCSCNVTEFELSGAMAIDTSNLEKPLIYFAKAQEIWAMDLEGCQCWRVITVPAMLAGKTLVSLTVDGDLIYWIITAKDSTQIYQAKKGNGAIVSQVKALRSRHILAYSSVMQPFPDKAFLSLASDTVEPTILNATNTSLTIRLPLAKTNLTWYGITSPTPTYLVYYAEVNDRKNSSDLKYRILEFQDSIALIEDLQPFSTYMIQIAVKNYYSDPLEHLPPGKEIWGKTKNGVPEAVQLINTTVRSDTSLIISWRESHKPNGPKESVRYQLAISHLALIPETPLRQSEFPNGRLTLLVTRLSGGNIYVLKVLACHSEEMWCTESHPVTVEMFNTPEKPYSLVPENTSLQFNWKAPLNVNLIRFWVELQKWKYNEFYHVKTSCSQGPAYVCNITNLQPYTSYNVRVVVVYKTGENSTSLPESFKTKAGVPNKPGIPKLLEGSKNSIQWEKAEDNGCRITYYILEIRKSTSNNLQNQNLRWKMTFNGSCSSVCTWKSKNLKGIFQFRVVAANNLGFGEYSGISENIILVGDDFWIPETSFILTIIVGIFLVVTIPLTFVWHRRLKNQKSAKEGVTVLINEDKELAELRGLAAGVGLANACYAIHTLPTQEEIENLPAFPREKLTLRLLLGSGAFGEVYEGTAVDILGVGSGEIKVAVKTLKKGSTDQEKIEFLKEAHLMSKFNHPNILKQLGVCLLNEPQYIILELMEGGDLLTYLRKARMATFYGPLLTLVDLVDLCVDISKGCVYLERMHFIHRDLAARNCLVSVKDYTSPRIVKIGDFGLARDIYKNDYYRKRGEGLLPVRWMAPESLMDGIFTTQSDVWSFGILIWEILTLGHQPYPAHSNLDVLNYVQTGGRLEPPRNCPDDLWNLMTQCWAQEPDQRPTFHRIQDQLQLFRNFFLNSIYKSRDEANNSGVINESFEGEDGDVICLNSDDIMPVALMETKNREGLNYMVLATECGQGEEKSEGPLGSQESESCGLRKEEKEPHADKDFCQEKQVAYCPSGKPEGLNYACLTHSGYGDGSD
Chain of Tyrosine-protein kinase Lck (Homo sapiens) (P06239 2-509 limits assumed): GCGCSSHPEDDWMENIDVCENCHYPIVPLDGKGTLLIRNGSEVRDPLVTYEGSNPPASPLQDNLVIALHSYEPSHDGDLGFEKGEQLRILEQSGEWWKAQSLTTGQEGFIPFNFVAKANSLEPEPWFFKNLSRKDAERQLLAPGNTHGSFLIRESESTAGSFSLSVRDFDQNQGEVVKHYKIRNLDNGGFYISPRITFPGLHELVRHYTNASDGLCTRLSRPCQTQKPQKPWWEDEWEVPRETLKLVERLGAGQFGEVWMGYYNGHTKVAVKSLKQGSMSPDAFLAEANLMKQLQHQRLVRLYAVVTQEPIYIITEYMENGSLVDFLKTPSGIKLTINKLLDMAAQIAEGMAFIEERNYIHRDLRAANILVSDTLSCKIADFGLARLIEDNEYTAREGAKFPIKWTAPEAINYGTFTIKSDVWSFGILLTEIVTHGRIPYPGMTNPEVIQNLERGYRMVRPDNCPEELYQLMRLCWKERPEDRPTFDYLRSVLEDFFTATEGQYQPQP
Chain of Fibroblast growth factor receptor 2 (Homo sapiens) (P21802 22-821 limits assumed): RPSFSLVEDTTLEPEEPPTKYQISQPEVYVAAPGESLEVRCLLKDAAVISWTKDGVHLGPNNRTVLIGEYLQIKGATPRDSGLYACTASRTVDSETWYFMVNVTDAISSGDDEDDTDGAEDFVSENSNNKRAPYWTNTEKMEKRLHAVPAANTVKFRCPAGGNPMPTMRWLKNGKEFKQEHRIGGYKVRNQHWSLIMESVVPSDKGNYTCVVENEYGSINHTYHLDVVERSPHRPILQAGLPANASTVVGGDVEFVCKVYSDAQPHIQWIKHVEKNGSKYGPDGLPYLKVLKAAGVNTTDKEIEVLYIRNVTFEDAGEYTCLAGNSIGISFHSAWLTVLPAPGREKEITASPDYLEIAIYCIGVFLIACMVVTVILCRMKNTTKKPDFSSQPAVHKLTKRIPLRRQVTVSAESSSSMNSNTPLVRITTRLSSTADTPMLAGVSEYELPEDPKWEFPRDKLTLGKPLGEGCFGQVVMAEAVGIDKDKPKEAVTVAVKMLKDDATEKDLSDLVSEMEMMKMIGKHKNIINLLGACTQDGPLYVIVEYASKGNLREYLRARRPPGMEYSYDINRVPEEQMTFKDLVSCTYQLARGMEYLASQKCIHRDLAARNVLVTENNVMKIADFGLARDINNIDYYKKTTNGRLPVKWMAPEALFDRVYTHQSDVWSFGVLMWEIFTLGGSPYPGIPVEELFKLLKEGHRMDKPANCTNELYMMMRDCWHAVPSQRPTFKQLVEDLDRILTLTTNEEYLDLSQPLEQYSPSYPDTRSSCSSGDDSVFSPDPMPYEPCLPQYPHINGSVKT

| inhibition [1] | inhibition [2] | inhibition [3] | inhibition [4] | inhibition [5] | inhibition [6] | inhibition [7] | inhibition [8] | inhibition [9] | Structure (SMILES) |
| --- | --- | --- | --- | --- | --- | --- | --- | --- | --- |
| 29% | 92% | 30% | 5% | 43% | 10% | 51% | 10% | 6% | O=C(NCCCNc1nc(Nc2cccc(NC(=O)N3CCCC3)c2)ncc1I)c1cccs1 |
| 8% | 18% | 16% | 21% | 23% | 7% | 12% | 8% | 2% | COc1ccccc1N1CCN(c2ncnc3[nH]nc(Br)c23)CC1 |

| Structure (SMILES) | inhibition [1] | inhibition [2] | inhibition [3] | inhibition [4] | inhibition [5] | inhibition [6] | inhibition [7] | inhibition [8] | inhibition [9] |
| --- | --- | --- | --- | --- | --- | --- | --- | --- | --- |
| Cc1n[nH]c2ccc(-c3cncc(OC[C@@H](N)Cc4c[nH]c5ccccc45)c3)cc12 | 36% | 44% | 14% | 17% | -1% | -1% | 3% | -6% | 11% |
